Laboratory results as given in ChEMBL document CHEMBL4017491, “Phthalazino[1,2-b]quinazolinones as p53 Activators: Cell Cycle Arrest, Apoptotic Response and Bak-Bcl-xl Complex Reorganization in Bladder Cancer Cells” (J Med Chem, 2017).
Calls of active or inactive are those of the source. No cut-off for these calls is given here.

What was measured:
NCI-H460 = assay: Antiproliferative activity against human NCI-H460 cells by MTT assay; type: functional, cell-based
In short: (§1)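 Cell lines cultured in RPMI 1640 with 10% FBS. Viability read by MTT (5 mg/mL, 4 h at 37 °C), with formazan dissolved in DMSO and absorbance taken at 490 nm. Viability (%) = A490 treated / A490 control × 100. IC50 taken from dose-response curves, from three independent experiments each run in triplicate.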

MGC-803 = assay: Antiproliferative activity against human MGC803 cells by MTT assay; type: functional, cell-based; in short: as §1
HeLa = assay: Antiproliferative activity against human HeLa cells by MTT assay; type: functional, cell-based; in short: as §1
T-24 [1] = assay: Antiproliferative activity against human T24 cells by MTT assay; type: functional, cell-based; in short: as §1
HepG2 [2] = assay: Antiproliferative activity against human HepG2 cells by MTT assay; type: functional, cell-based; in short: as §1
HepG2 [3] = assay: Antitumor activity against human HepG2 cells xenografted in BALB/C nude mouse assessed as tumor growth inhibition at 6 mg/kg, ip administered every 2 days for 16 days relative to control; type: functional; details: read-out: TGI
In short: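 Male BALB/C nude mice, 6 weeks old, given subcutaneous flank injection of 5 × 10^6 HepG2 cells; tumors of 80−200 mm3 randomized, n = 6/group. Dosing ip every other day, vehicle 5% DMSO in saline (v/v). Tumor length and width measured three times a week, volume V = lw2/2; growth inhibition expressed versus vehicle group. Body weight also recorded.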

T-24 [4] = assay: Effect on p53 protein expression in human T24 cells at 10 uM after 24 hrs by Western blot analysis; type: functional, cell-based
In short: (§2)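 T24 cells (3 × 10^5 per well) grown to 85–95% confluence, then exposed 24 h to 0–10 μM. Whole-cell extracts run on SDS-PAGE and blotted to nitrocellulose. Probed with the indicated antibodies and AP-linked anti-rabbit IgG, with ECL detection. Blots stripped and reprobed for β-actin as loading control.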

Escherichia coli = assay: Induction of DNA damage in Escherichia coli pBR322 DNA assessed as effect on mobility rate at 5 uM after 1 hr by DNA relaxation assay
In short: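 pBR322 plasmid DNA incubated 1 h with compound over 1−10 μM in 5 mM Tris-HCl, 50 mM NaCl, pH 7.2. Samples run on 1.5% agarose gel, stained with 0.5 μg·mL−1 ethidium bromide; conformation and migration rate compared with 1% DMSO plus plasmid (negative control) and ethidium bromide plus plasmid (positive control).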

[5] = molecular target: Cellular tumor antigen p53 (Homo sapiens) (UniProt P04637); assay: Activation of p53 in human T24 cells assessed as p53 phosphorylation after 24 hrs by Western blot analysis; type: cell-based
Sequence of Cellular tumor antigen p53 (Homo sapiens) (P04637 whole entry, looked up): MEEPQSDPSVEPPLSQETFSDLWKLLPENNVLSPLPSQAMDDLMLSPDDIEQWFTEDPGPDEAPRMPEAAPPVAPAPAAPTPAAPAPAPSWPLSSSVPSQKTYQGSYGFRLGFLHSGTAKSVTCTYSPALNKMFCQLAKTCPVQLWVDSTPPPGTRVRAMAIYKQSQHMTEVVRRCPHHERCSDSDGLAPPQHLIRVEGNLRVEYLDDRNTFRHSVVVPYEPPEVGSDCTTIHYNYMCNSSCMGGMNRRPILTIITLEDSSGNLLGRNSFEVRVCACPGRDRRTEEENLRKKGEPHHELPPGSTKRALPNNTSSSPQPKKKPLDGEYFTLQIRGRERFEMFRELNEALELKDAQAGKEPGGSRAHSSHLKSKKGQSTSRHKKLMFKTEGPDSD
In short: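 T24 cells, 3 × 10^5 per well, grown to 85−95% confluence, then exposed to 0−10 μM for 24 h. Whole-cell extracts in sample buffer run on SDS-polyacrylamide gels and transferred to nitrocellulose. Blots probed with primary antibodies and AP-linked anti-rabbit IgG, detected by ECL. Blots stripped and reprobed for β-actin as loading control.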

T-24 [6] = assay: Effect on p53 expression in human T24 cells up to 10 uM after 24 hrs by Western blot analysis; type: functional, cell-based; in short: as §2

Compound	IC50 (NCI-H460) [µM]	IC50 (MGC-803) [µM]	IC50 (HeLa) [µM]	IC50 (T-24 [1]) [µM]	IC50 (HepG2 [2]) [µM]	inhibition in vivo at 6 mg/kg (HepG2 [3]) [%]	Activity (T-24 [4])	Activity (Escherichia coli)	Activity [5]	Activity (T-24 [6])
O=c1c2cc(Br)ccc2nc2c3ccccc3c(NCCN3CCCC3)nn12	6.84	4.15	3.71	6.43	5.21					
Cc1ccc2nc3c4ccccc4c(N4CCN(C)CC4)nn3c(=O)c2c1	70.6	34.2	85	60.5	55.2					
CC(C)N(CCNc1nn2c(=O)c3cc(Br)ccc3nc2c2ccccc12)C(C)C	13.6	10.6	11.4	12.7	11.7					
O=c1c2cc(Br)ccc2nc2c3ccccc3c(NCCCN3CCOCC3)nn12	15.1	7.21	17.4	9.03	12.8					
Cc1ccc2nc3c4ccccc4c(NCCCN(C)C)nn3c(=O)c2c1	9.7	5.24	13.6	7.28	7.82					
O=c1c2ccccc2nc2c3ccccc3c(N3CCOCC3)nn12	> 100	> 100	> 100	> 100	92.3					
Cc1ccc2nc3c4ccccc4c(N4CCOCC4)nn3c(=O)c2c1	> 100	> 100	> 100	> 100	> 100					
CN1CCN(c2nn3c(=O)c4cc(F)ccc4nc3c3ccccc23)CC1	77.7	26.1	44.9	34.8	51.9					
CC[C@@]1(O)C(=O)OCc2c1cc1n(c2=O)Cc2cc3cc(O)ccc3nc2-1 [HYDROXYCAMPTOTHECIN]	4.91	15.2	29.2	5.53	5.52	71.6				
COc1ccc(C2=N[C@H](c3ccc(Cl)cc3)[C@H](c3ccc(Cl)cc3)N2C(=O)N2CCNC(=O)C2)c(OC(C)C)c1							inactive			
CCOC(=O)CCNc1nn2c(=O)c3cc(Br)ccc3nc2c2ccccc12	> 100	> 100	> 100	> 100	> 100					
CN(C)CCNc1nn2c(=O)c3ccccc3nc2c2ccccc12	12.1	8.71	13	7.47	10.2					
CN(C)CCNc1nn2c(=O)c3cc(Cl)ccc3nc2c2ccccc12	5.11	4.82	5.6	3.46	4.89					
Cc1ccc2nc3c4ccccc4c(NCCCN4CCOCC4)nn3c(=O)c2c1	21.6	20.7	24.2	9.78	24.1					
O=c1c2cc(Br)ccc2nc2c3ccccc3c(N3CCOCC3)nn12	> 100	> 100	> 100	> 100	> 100					
CN(C)CCNc1nn2c(=O)c3cc(F)ccc3nc2c2ccccc12	7.49	6.6	7.92	4.62	4.68					
CCOC(=O)CNc1nn2c(=O)c3cc(Br)ccc3nc2c2ccccc12	> 100	> 100	> 100	> 100	> 100					
CC[n+]1c(-c2ccccc2)c2cc(N)ccc2c2ccc(N)cc21								Active		

Compound	IC50 (NCI-H460) [µM]	IC50 (MGC-803) [µM]	IC50 (HeLa) [µM]	IC50 (T-24 [1]) [µM]	IC50 (HepG2 [2]) [µM]	inhibition in vivo at 6 mg/kg (HepG2 [3]) [%]	Activity (T-24 [4])	Activity (Escherichia coli)	Activity [5]	Activity (T-24 [6])
O=c1c2ccccc2nc2c3ccccc3c(NCCCN3CCOCC3)nn12	40.2	14.5	53.8	27.9	30.5					
CN(C)CCCNc1nn2c(=O)c3cc(Cl)ccc3nc2c2ccccc12	10.5	13.9	15.7	9.83	8.78					
Cc1ccc2nc3c4ccccc4c(NCCN(C)C)nn3c(=O)c2c1	5.69	5.65	3.41	2.12	4.97					
O=c1c2cc(Br)ccc2nc2c3ccccc3c(NCCN3CCOCC3)nn12	7.85	9.9	8.8	10.8	11.3					
CCN(CC)CCNc1nn2c(=O)c3cc(Br)ccc3nc2c2ccccc12	5.06	7.26	8.81	10.7	2.99					
O=c1c2cc(Cl)ccc2nc2c3ccccc3c(NCCCN3CCOCC3)nn12	19.9	23.1	34.6	8.85	18.3					
CN(C)CCCNc1nn2c(=O)c3ccccc3nc2c2ccccc12	17	10.7	20.2	14.5	11.5				Dose-dependent effect	inactive
CN1CCN(c2nn3c(=O)c4cc(Cl)ccc4nc3c3ccccc23)CC1	70.4	66.1	> 100	30.7	57.6					
O=c1c2cc(F)ccc2nc2c3ccccc3c(N3CCOCC3)nn12	> 100	> 100	> 100	> 100	> 100					
CN1CCN(c2nn3c(=O)c4cc(Br)ccc4nc3c3ccccc23)CC1	43.7	40.4	73.5	77	41.1					
O=c1c2cc(Cl)ccc2nc2c3ccccc3c(N3CCOCC3)nn12	> 100	> 100	> 100	> 100	> 100					
CCCCNc1nn2c(=O)c3cc(Br)ccc3nc2c2ccccc12	> 100	> 100	> 100	> 100	> 100					
CN(C)CCCNc1nn2c(=O)c3cc(F)ccc3nc2c2ccccc12	11.2	32.1	22.1	8.9	10.7					
O=c1c2cc(F)ccc2nc2c3ccccc3c(NCCCN3CCOCC3)nn12	52	79.1	60.6	18.8	45.1					
O=c1c2cc(Br)ccc2nc2c3ccccc3c(NCCN3CCCCC3)nn12	7.85	4.48	2.01	3.81	4.14					
CN1CCN(c2nn3c(=O)c4ccccc4nc3c3ccccc23)CC1	31.4	44.5	50.4	33.8	39.4					
CN(C)CCCNc1nn2c(=O)c3cc(Br)ccc3nc2c2ccccc12	5.48	3.35	7.13	3.25	2.2					
